Test results reported in ChEMBL document CHEMBL3085721, “Nonhydrolyzable ATP analogues as selective inhibitors of human NPP1: a combined computational/experimental study” (J Med Chem, 2013).
Activity calls are given as the source filed them. The calls are words filed in the database; no cut-off is given here.

Columns and labels:
[1] = molecular target: T1, Ectonucleoside triphosphate diphosphohydrolase 8 (Homo sapiens) (UniProt Q5MY95); test: Inhibition of human NTPDase8 assessed as amount of inorganic phosphate released using ATP as the substrate preincubated at 100 uM for 3 mins before substrate addition after 15 mins by malachite green reagent method
T1 sequence (whole entry): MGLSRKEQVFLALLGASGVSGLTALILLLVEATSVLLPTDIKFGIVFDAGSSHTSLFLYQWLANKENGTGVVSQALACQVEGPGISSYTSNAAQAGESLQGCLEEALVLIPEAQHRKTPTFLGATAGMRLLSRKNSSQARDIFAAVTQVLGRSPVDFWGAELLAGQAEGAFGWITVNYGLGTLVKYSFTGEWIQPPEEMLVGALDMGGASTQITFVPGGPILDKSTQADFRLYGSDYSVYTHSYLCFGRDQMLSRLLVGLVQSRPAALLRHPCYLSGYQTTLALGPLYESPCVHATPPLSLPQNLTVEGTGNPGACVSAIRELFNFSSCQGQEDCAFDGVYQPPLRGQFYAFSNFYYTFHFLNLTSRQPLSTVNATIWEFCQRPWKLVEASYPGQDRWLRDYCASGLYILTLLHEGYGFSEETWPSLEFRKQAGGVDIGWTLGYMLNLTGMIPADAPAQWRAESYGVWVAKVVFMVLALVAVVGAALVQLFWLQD
Procedure, shortened: (§1)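 Crude extracts of COS-7 cells transiently transfected with human NTPDase1, -2, -3 or -8, preincubated 3 min at 37 °C in Tris-Ringer medium pH 7.4 with analogue (final 100 μM). Started with 100 μM ATP, stopped after 15 min with malachite green; released Pi read at 630 nm. ATP alone set as 100%. Mean ± SD of 3−6 experiments in triplicate.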

[2] = molecular target: T2, Ectonucleoside triphosphate diphosphohydrolase 3 (Homo sapiens) (UniProt O75355); test: Inhibition of human NTPDase3 assessed as amount of inorganic phosphate released using ATP as the substrate preincubated at 100 uM for 3 mins before substrate addition after 15 mins by malachite green reagent method; procedure, shortened: as §1
T2 sequence (whole entry): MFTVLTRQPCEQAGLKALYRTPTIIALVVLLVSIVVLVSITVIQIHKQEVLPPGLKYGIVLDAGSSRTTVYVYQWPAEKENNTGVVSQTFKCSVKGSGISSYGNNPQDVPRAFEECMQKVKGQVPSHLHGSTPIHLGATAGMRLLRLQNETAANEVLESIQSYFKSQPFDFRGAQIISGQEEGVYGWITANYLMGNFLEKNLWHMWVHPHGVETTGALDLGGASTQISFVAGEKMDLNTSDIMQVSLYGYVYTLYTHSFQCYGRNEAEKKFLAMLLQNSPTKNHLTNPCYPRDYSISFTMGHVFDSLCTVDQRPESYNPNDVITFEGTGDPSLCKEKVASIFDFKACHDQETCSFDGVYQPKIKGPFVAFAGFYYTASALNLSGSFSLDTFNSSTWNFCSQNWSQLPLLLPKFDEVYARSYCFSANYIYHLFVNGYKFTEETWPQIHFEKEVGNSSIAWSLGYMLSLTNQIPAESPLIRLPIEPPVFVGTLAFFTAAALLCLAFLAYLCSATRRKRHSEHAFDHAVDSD

[3] = molecular target: T3, Ectonucleotide pyrophosphatase/phosphodiesterase family member 1 (Homo sapiens) (UniProt P22413); test: Inhibition of NPP1 in human HTB-85 cells assessed as production of p-nitrophenol using pnp-TMP at 100 uM measured after 20 mins by spectrophotometry; format: cell-based
T3 sequence (whole entry): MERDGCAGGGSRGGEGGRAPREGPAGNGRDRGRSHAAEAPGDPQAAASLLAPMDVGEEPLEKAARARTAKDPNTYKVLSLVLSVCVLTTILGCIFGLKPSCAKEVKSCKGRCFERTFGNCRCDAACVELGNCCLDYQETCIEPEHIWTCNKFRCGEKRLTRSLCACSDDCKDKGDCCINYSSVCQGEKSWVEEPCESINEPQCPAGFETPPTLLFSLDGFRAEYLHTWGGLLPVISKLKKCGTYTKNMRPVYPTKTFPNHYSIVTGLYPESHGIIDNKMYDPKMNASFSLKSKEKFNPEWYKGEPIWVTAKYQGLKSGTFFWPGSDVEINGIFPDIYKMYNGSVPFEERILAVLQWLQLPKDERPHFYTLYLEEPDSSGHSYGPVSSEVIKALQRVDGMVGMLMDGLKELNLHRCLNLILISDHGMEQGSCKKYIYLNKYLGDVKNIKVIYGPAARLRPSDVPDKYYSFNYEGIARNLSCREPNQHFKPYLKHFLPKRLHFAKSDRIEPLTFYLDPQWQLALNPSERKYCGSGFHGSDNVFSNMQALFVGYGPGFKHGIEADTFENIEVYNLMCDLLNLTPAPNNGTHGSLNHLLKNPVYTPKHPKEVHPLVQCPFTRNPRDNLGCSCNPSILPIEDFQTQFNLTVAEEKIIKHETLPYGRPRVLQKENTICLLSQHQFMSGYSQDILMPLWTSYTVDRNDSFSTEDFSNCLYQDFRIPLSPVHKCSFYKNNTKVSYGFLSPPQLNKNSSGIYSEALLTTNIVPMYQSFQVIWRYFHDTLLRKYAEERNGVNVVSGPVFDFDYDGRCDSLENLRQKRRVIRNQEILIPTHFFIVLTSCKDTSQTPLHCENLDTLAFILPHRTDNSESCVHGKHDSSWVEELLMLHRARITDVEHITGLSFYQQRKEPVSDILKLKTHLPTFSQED
Procedure, shortened: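 Intact osteocarcinoma HTB85 (SaOS-2) cells in 24-well plates, 0.5 mL incubation mixture, analogue and pnp-TMP each at 100 μM. After 20 min an aliquot was read for p-nitrophenol at 410 nm. Substrate alone set as 100%. Mean ± SD of three experiments in triplicate.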

[4] = molecular target: T3, Ectonucleotide pyrophosphatase/phosphodiesterase family member 1 (Homo sapiens); test: Competitive inhibition of human NPP1 expressed in COS7 cells assessed as production of p-nitrophenol using pnp-TMP as the substrate preincubated at 25 to 100 uM for 3 mins before substrate addition measured after 15 mins by Dixon/Cornish Bowden method; format: cell-based; conditions: COS-7
Procedure, shortened: (§2)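 Crude protein extract from COS-7 cells transiently transfected with human NPP1 (sonicated, debris cleared at 300g), preincubated 3 min at 37 °C with inhibitor (0, 25, 50, 100 μM) in 1 mM CaCl2, 140 mM NaCl, 5 mM KCl, 50 mM Tris pH 8.5. pnp-TMP (25, 50, 100 μM) added; p-nitrophenol read at 410 nm after 15 min. Ki,app and inhibition type from Dixon and Cornish-Bowden plots, three independent experiments.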

[5] = molecular target: T4, Ectonucleotide pyrophosphatase/phosphodiesterase family member 1 (Homo sapiens, UniProt P22413); test: Mixed type inhibition of human NPP1 expressed in COS7 cells assessed as production of p-nitrophenol using pnp-TMP as the substrate preincubated for 3 mins before substrate addition measured after 15 mins by Dixon/Cornish Bowden method; format: cell-based, COS-7; conditions: read-out: Ki(app); procedure, shortened: as §2
T4 sequence (P22413 whole entry): T3 sequence (whole entry)

inhibition [1] | inhibition [2] | inhibition [3] | inhibition [4] | Ki [5] | SMILES
30% | – | – | – | – | B[P@@](=O)(OC[C@H]1O[C@@H](n2cnc3c(N)nc(SC)nc32)[C@H](O)[C@@H]1O)OP(=O)(O)C(F)(F)P(=O)(O)O
< 18% | < 18% | 90% | Active | 56 µM | B[P@](=O)(OC[C@H]1O[C@@H](n2cnc3c(N)nc(SC)nc32)[C@H](O)[C@@H]1O)OP(=O)(O)CP(=O)(O)O
< 18% | < 18% | 90% | Active | 0.5 µM | B[P@@](=O)(OC[C@H]1O[C@@H](n2cnc3c(N)ncnc32)[C@H](O)[C@@H]1O)OP(=O)(O)CP(=O)(O)O

Continued, compound first:

SMILES | inhibition [1] | inhibition [2] | inhibition [3] | inhibition [4] | Ki [5]
B[P@](=O)(OC[C@H]1O[C@@H](n2cnc3c(N)ncnc32)[C@H](O)[C@@H]1O)OP(=O)(O)CP(=O)(O)O | < 18% | < 18% | 41% | Active | 7 µM
CSc1nc(N)c2ncn([C@@H]3O[C@H](COP(=O)(O)C(F)(F)P(=O)(O)O)[C@@H](O)[C@H]3O)c2n1 | < 18% | < 18% | 41% | Active | 26 µM
